Measured values from ChEMBL document CHEMBL4261585, “Synthesis of 1,2,3-triazole linked 4(3H)-Quinazolinones as potent antibacterial agents against multidrug-resistant Staphylococcus aureus” (Eur J Med Chem, 2018).
Converted amounts (≈) assume the structure as drawn.

Columns and labels:
Staphylococcus aureus [1] = test: Antibacterial activity against methicillin-resistant Staphylococcus aureus NR10192 by CLSI method; type: functional
Summary of the method: (§1)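 Broth microdilution to CLSI. A single colony from Mueller-Hinton agar is grown overnight in cation-supplemented MHB at 37 °C with shaking, 18–24 h. Levofloxacin is the reference. MIC is the lowest concentration with no visible growth, from three independent runs in duplicate.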

Pseudomonas aeruginosa = test: Antibacterial activity against Pseudomonas aeruginosa ATCC 27853 after 16 to 18 hrs by CLSI method; type: functional
Summary of the method: (§2)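 Broth microdilution MIC per CLSI. A single colony from Mueller-Hinton agar is grown overnight in cation-supplemented Mueller-Hinton broth (37 °C, shaking, 18–24 h). Incubation is 37 °C for 16–18 h. MIC is the lowest concentration with no visible growth. Three independent runs, each in duplicate.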

[2] = system: Mycobacterium tuberculosis; test: Antimycobacterial activity against Mycobacterium tuberculosis H37Rv ATCC 27294 after 7 days by pesto blue-dye based broth microdilution assay; type: functional; conditions: H37Rv ATCC 27294, 168 h
Summary of the method: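 Broth microdilution in Middlebrook 7H9 with 10% ADC-Tween-80 (0.2% glycerol, 0.05% Tween-80). Compound is added from 10 mg/mL DMSO stocks as two-fold dilutions, 64–0.5 mg/L. Plates are incubated 7 days at 37 °C and read with PrestoBlue resazurin dye. MIC is the lowest concentration inhibiting visible growth, three replicates in duplicate.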

Staphylococcus aureus [3] = test: Antibacterial activity against methicillin-resistant Staphylococcus aureus NR10129 by CLSI method; type: functional; summary of the method: as §1
[4] = system: Mycolicibacterium fortuitum; test: Antimycobacterial activity against Mycobacterium fortuitum by pesto blue-dye based broth microdilution assay; type: functional
Staphylococcus aureus [5] = test: Antibacterial activity against methicillin-sensitive Staphylococcus aureus ATCC 29213 by CLSI method; type: functional; summary of the method: as §1
Staphylococcus aureus [6] = test: Antibacterial activity against methicillin-resistant Staphylococcus aureus NR119 by CLSI method; type: functional; summary of the method: as §1
Escherichia coli [7] = test: Antibacterial activity against Escherichia coli ATCC 25922 after 16 to 18 hrs in presence of PMBN by CLSI method; type: functional
Summary of the method: (§3)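 MIC per CLSI broth microdilution with compound combined with a sub-lethal level of polymyxin B nonapeptide. Inoculum is ~10⁶ CFU/mL in cation-supplemented Mueller-Hinton broth. Incubation is 37 °C for 16–18 h. MIC is read as the absence of visible growth. Three independent runs, each in duplicate.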

Staphylococcus aureus [8] = test: Antibacterial activity against Staphylococcus aureus ATCC 29213 after 16 to 18 hrs by CLSI method; type: functional; summary of the method: as §2
Staphylococcus aureus [9] = test: Antibacterial activity against methicillin-resistant Staphylococcus aureus NR10193 by CLSI method; type: functional; summary of the method: as §1
Acinetobacter baumannii [10] = test: Antibacterial activity against Acinetobacter baumannii BAA-1605 after 16 to 18 hrs by CLSI method; type: functional; summary of the method: as §2
Acinetobacter baumannii [11] = test: Antibacterial activity against Acinetobacter baumannii BAA-1605 after 16 to 18 hrs in presence of PMBN by CLSI method; type: functional; summary of the method: as §3
Staphylococcus aureus [12] = test: Antibacterial activity against vancomycin-resistant Staphylococcus aureus VRS12 by CLSI method; type: functional; summary of the method: as §1
Staphylococcus aureus [13] = test: Antibacterial activity against methicillin-resistant Staphylococcus aureus NR10198 by CLSI method; type: functional; summary of the method: as §1
Staphylococcus aureus [14] = test: Antibacterial activity against vancomycin-resistant Staphylococcus aureus VRS4 by CLSI method; type: functional; summary of the method: as §1
Staphylococcus aureus [15] = test: Antibacterial activity against methicillin-resistant Staphylococcus aureus NR10191 by CLSI method; type: functional; summary of the method: as §1
Klebsiella pneumoniae = test: Antibacterial activity against Klebsiella pneumoniae ATCC BAA-1705 after 16 to 18 hrs by CLSI method; type: functional; summary of the method: as §2
Staphylococcus aureus [16] = test: Antibacterial activity against vancomycin-resistant Staphylococcus aureus VRS1 by CLSI method; type: functional; summary of the method: as §1
[17] = system: Mycobacteroides abscessus; test: Antimycobacterial activity against Mycobacterium abscessus by pesto blue-dye based broth microdilution assay; type: functional
[18] = Selectivity index, ratio of CC50 for African green monkey Vero cells to MIC for Staphylococcus aureus ATCC 29213; type: toxicity; conditions: read-out: Selectivity Index
Summary of the method: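 Selectivity index is calculated as the Vero CC50 divided by the MIC against S. aureus ATCC 29213. CC50 comes from a 72 h MTT assay at 100–5 mg/L. MIC comes from CLSI broth microdilution at ~10⁶ CFU/mL, 37 °C, 16–18 h.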

Escherichia coli [19] = test: Antibacterial activity against Escherichia coli ATCC 25922 after 16 to 18 hrs by CLSI method; type: functional; summary of the method: as §2
Mycobacteroides chelonae = test: Antimycobacterial activity against Mycobacterium chelonae by pesto blue-dye based broth microdilution assay; type: functional
[20] = Cytotoxicity against African green monkey Vero cells after 72 hrs by MTT assay; type: cell-based; conditions: chlorocebus sabaeus
Summary of the method: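 Vero cells are seeded at ~10³ per well and held 24 h at 37 °C, 5% CO₂. Compound at 100–5 mg/L is then added for 72 h. MTT is added at […], and formazan is dissolved in DMSO and read at 540 nm. CC50 is the lowest concentration giving 50% loss of viability. Doxorubicin is the positive control. Triplicate experiments.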

Staphylococcus aureus [21] = test: Antibacterial activity against methicillin-resistant Staphylococcus aureus NR10194 by CLSI method; type: functional; summary of the method: as §1
Staphylococcus aureus [22] = test: Antibacterial activity against methicillin-resistant Staphylococcus aureus NR10186 by CLSI method; type: functional; summary of the method: as §1

N#Cc1ccc(/C=C/c2nc3ccccc3c(=O)n2-c2cccc(OCc3cn(Cc4ccccc4)nn3)c2)cc1
MIC (Staphylococcus aureus [1]): 1 µg/mL (≈ 1.86 µM) | MIC (Pseudomonas aeruginosa): > 64 µg/mL | MIC [2]: > 64 µg/mL | MIC (Staphylococcus aureus [3]): 2 µg/mL (≈ 3.73 µM) | MIC [4]: > 64 µg/mL | MIC (Staphylococcus aureus [5]): 1 µg/mL (≈ 1.86 µM) | MIC (Staphylococcus aureus [6]): 2 µg/mL (≈ 3.73 µM) | MIC (Escherichia coli [7]): > 64 µg/mL | MIC (Staphylococcus aureus [8]): 0.5 µg/mL (≈ 0.932 µM) | MIC (Staphylococcus aureus [9]): 2 µg/mL (≈ 3.73 µM) | MIC (Acinetobacter baumannii [10]): > 64 µg/mL | MIC (Acinetobacter baumannii [11]): > 64 µg/mL | MIC (Staphylococcus aureus [12]): 2 µg/mL (≈ 3.73 µM) | MIC (Staphylococcus aureus [13]): 2 µg/mL (≈ 3.73 µM) | MIC (Staphylococcus aureus [14]): 2 µg/mL (≈ 3.73 µM) | MIC (Staphylococcus aureus [15]): 1 µg/mL (≈ 1.86 µM) | MIC (Klebsiella pneumoniae): > 64 µg/mL | MIC (Staphylococcus aureus [16]): 32 µg/mL (≈ 59.6 µM) | MIC [17]: > 64 µg/mL | selectivity ratio [18]: 40 | MIC (Escherichia coli [19]): > 64 µg/mL | MIC (Mycobacteroides chelonae): > 64 µg/mL | CC50 at 72 h [20]: 20 µg/mL (≈ 37.3 µM) | MIC (Staphylococcus aureus [21]): 1 µg/mL (≈ 1.86 µM) | MIC (Staphylococcus aureus [22]): 2 µg/mL (≈ 3.73 µM)

N#Cc1ccc(/C=C/c2nc3ccccc3c(=O)n2-c2cccc(OCc3cn(Cc4ccc([N+](=O)[O-])cc4)nn3)c2)cc1
MIC (Pseudomonas aeruginosa): > 64 µg/mL | MIC [2]: > 64 µg/mL | MIC [4]: > 64 µg/mL | MIC (Staphylococcus aureus [8]): 2 µg/mL (≈ 3.44 µM) | MIC (Acinetobacter baumannii [10]): > 64 µg/mL | MIC (Klebsiella pneumoniae): > 64 µg/mL | MIC [17]: > 64 µg/mL | MIC (Escherichia coli [19]): > 64 µg/mL | MIC (Mycobacteroides chelonae): > 64 µg/mL

N#Cc1ccc(/C=C/c2nc3ccccc3c(=O)n2-c2cccc(OCc3cn(Cc4ccc(Br)cc4)nn3)c2)cc1
MIC (Pseudomonas aeruginosa): > 64 µg/mL | MIC [2]: > 64 µg/mL | MIC [4]: > 64 µg/mL | MIC (Staphylococcus aureus [8]): 16 µg/mL (≈ 26 µM) | MIC (Acinetobacter baumannii [10]): > 64 µg/mL | MIC (Klebsiella pneumoniae): > 64 µg/mL | MIC [17]: > 64 µg/mL | MIC (Escherichia coli [19]): > 64 µg/mL | MIC (Mycobacteroides chelonae): > 64 µg/mL

N#Cc1ccc(/C=C/c2nc3ccccc3c(=O)n2-c2ccc(OCc3cn(Cc4ccc(Br)cc4)nn3)cc2)cc1
MIC (Pseudomonas aeruginosa): > 64 µg/mL | MIC [2]: > 64 µg/mL | MIC [4]: > 64 µg/mL | MIC (Staphylococcus aureus [8]): > 64 µg/mL | MIC (Acinetobacter baumannii [10]): > 64 µg/mL | MIC (Klebsiella pneumoniae): > 64 µg/mL | MIC [17]: > 64 µg/mL | MIC (Escherichia coli [19]): > 64 µg/mL | MIC (Mycobacteroides chelonae): > 64 µg/mL

N#Cc1ccc(/C=C/c2nc3ccccc3c(=O)n2-c2cccc(OCc3cn(-c4ccc(C(F)(F)F)cc4)nn3)c2)cc1
MIC (Pseudomonas aeruginosa): > 64 µg/mL | MIC [2]: > 64 µg/mL | MIC [4]: > 64 µg/mL | MIC (Staphylococcus aureus [8]): 4 µg/mL (≈ 6.77 µM) | MIC (Acinetobacter baumannii [10]): > 64 µg/mL | MIC (Klebsiella pneumoniae): > 64 µg/mL | MIC [17]: > 64 µg/mL | MIC (Escherichia coli [19]): > 64 µg/mL | MIC (Mycobacteroides chelonae): > 64 µg/mL

COc1ccc(Cn2cc(COc3cccc(-n4c(/C=C/c5ccc(C#N)cc5)nc5ccccc5c4=O)c3)nn2)cc1
MIC (Pseudomonas aeruginosa): > 64 µg/mL | MIC [2]: > 64 µg/mL | MIC [4]: > 64 µg/mL | MIC (Staphylococcus aureus [8]): 0.5 µg/mL (≈ 0.882 µM) | MIC (Acinetobacter baumannii [10]): > 64 µg/mL | MIC (Klebsiella pneumoniae): > 64 µg/mL | MIC [17]: > 64 µg/mL | MIC (Escherichia coli [19]): > 64 µg/mL | MIC (Mycobacteroides chelonae): > 64 µg/mL

N#Cc1ccc(/C=C/c2nc3ccccc3c(=O)n2-c2cccc(OCc3cn(-c4cccc(Cl)c4)nn3)c2)cc1
MIC (Staphylococcus aureus [1]): 0.5 µg/mL (≈ 0.898 µM) | MIC (Pseudomonas aeruginosa): > 64 µg/mL | MIC [2]: > 64 µg/mL | MIC (Staphylococcus aureus [3]): 0.5 µg/mL (≈ 0.898 µM) | MIC [4]: > 64 µg/mL | MIC (Staphylococcus aureus [5]): 0.5 µg/mL (≈ 0.898 µM) | MIC (Staphylococcus aureus [6]): 0.5 µg/mL (≈ 0.898 µM) | MIC (Escherichia coli [7]): > 64 µg/mL | MIC (Staphylococcus aureus [8]): 0.5 µg/mL (≈ 0.898 µM) | MIC (Staphylococcus aureus [9]): 1 µg/mL (≈ 1.8 µM) | MIC (Acinetobacter baumannii [10]): > 64 µg/mL | MIC (Acinetobacter baumannii [11]): > 64 µg/mL | MIC (Staphylococcus aureus [12]): 2 µg/mL (≈ 3.59 µM) | MIC (Staphylococcus aureus [13]): 0.5 µg/mL (≈ 0.898 µM) | MIC (Staphylococcus aureus [14]): 0.5 µg/mL (≈ 0.898 µM) | MIC (Staphylococcus aureus [15]): 1 µg/mL (≈ 1.8 µM) | MIC (Klebsiella pneumoniae): > 64 µg/mL | MIC (Staphylococcus aureus [16]): 32 µg/mL (≈ 57.4 µM) | MIC [17]: > 64 µg/mL | selectivity ratio [18]: 80 | MIC (Escherichia coli [19]): > 64 µg/mL | MIC (Mycobacteroides chelonae): > 64 µg/mL | CC50 at 72 h [20]: 40 µg/mL (≈ 71.8 µM) | MIC (Staphylococcus aureus [21]): 0.5 µg/mL (≈ 0.898 µM) | MIC (Staphylococcus aureus [22]): 0.5 µg/mL (≈ 0.898 µM)

N#Cc1ccc(/C=C/c2nc3ccccc3c(=O)n2-c2cccc(OCc3cn(Cc4cccc(Br)c4)nn3)c2)cc1
MIC (Pseudomonas aeruginosa): > 64 µg/mL | MIC [2]: > 64 µg/mL | MIC [4]: > 64 µg/mL | MIC (Staphylococcus aureus [8]): 0.5 µg/mL (≈ 0.812 µM) | MIC (Acinetobacter baumannii [10]): > 64 µg/mL | MIC (Klebsiella pneumoniae): > 64 µg/mL | MIC [17]: > 64 µg/mL | MIC (Escherichia coli [19]): > 64 µg/mL | MIC (Mycobacteroides chelonae): > 64 µg/mL
